The source made the active and inactive calls. The rule behind the calls is not given here.
Key:
[1] = system: Candida albicans; experiment: Antifungal activity against Candida albicans Y0109 assessed as growth inhibition by automatic microplate reader analysis; format: functional
How it was run: (§1)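 Broth microdilution growth read by optical density at 630 nm on a microplate reader. MIC80 was taken as the first well showing roughly 80% growth reduction relative to the drug-free well.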

[2] = system: Candida albicans; experiment: Antifungal activity against Candida albicans SC5314 assessed as growth inhibition by automatic microplate reader analysis; format: functional; how it was run: as §1
[3] = system: Candida parapsilosis; experiment: Antifungal activity against Candida parapsilosis 22019 assessed as growth inhibition by automatic microplate reader analysis; format: functional; conditions: Lodderomyces parapsilosis; how it was run: as §1
[4] = system: Nakaseomyces glabratus; experiment: Antifungal activity against Candida glabrata 537 assessed as growth inhibition by automatic microplate reader analysis; format: functional; how it was run: as §1
[5] = system: Cryptococcus neoformans; experiment: Antifungal activity against Cryptococcus neoformans 32609 assessed as growth inhibition by automatic microplate reader analysis; format: functional; how it was run: as §1
[6] = system: Aspergillus fumigatus; experiment: Antifungal activity against Aspergillus fumigatus 07544 assessed as growth inhibition by automatic microplate reader analysis; format: functional; how it was run: as §1
[7] = system: Trichophyton rubrum; experiment: Antifungal activity against Trichophyton rubrum Cmccftla assessed as growth inhibition by automatic microplate reader analysis; format: functional; how it was run: as §1
[8] = system: Nannizzia gypsea; experiment: Antifungal activity against Microsporum gypseum Cmccfmza assessed as growth inhibition by automatic microplate reader analysis; format: functional; how it was run: as §1
[9] = system: A549; experiment: Cytotoxicity against human A549 cells assessed as growth inhibition by MTT assay; format: functional, cell-based
How it was run: (§2)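 Modified MTT colorimetric assay on human lung adenocarcinoma A549 and human osteosarcoma MG63 cells, with adriamycin as the positive control.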

[10] = system: MG-63; experiment: Cytotoxicity against human MG63 cells assessed as growth inhibition by MTT assay; format: functional, cell-based; how it was run: as §2

| Compound | MIC80 [1] [mg/L] | MIC80 [2] [mg/L] | MIC80 [3] [mg/L] | MIC80 [4] [mg/L] | MIC80 [5] [mg/L] | MIC80 [6] [mg/L] | MIC80 [7] [mg/L] | MIC80 [8] [mg/L] | inhibition [9] | inhibition [10] | IC50 [9] |
| --- | --- | --- | --- | --- | --- | --- | --- | --- | --- | --- | --- |
| OC(Cn1cncn1)(Cn1cncn1)c1ccc(F)cc1F [FLUCONAZOLE] | 0.25 | 0.25 | 1 | 2 | 1 | > 64 | 1 | 8 | – | – | – |
| C/C=C/C=C/C=C/[C@H]1C[C@@H](O)C[C@H](O)[C@@H]1CO | 16 | 16 | 16 | 16 | 8 | > 64 | 8 | 16 | inactive | inactive | – |
| CN(C/C=C/C#CC(C)(C)C)Cc1cccc2ccccc12 [TERBINAFINE] | > 64 | 64 | 8 | 8 | 8 | 4 | 1 | 0.25 | – | – | – |
| CC(=O)N1CCN(c2ccc(OCC3COC(Cn4ccnc4)(c4ccc(Cl)cc4Cl)O3)cc2)CC1 (configuration not stated) [KETOCONAZOLE] | 0.0625 | 0.125 | 0.25 | 0.125 | 0.25 | 2 | 0.0625 | 0.125 | – | – | – |
| C/C=C/C=C/C=C/[C@H]1C[C@@H](O)[C@H](O)[C@H](O)[C@@H]1CO | 16 | > 64 | > 64 | > 64 | > 64 | > 64 | > 64 | > 64 | inactive | inactive | – |
| C[C@@H](c1ncncc1F)[C@](O)(Cn1cncn1)c1ccc(F)cc1F [VORICONAZOLE] | 0.5 | 0.25 | 2 | 0.25 | 0.25 | 4 | 0.125 | 0.5 | – | – | – |
| C[C@@H](O)/C=C/C=C/[C@H]1OC[C@H]2[C@@H](O)[C@@H](O)[C@H](O)C[C@@H]21 | > 64 | > 64 | > 64 | > 64 | > 64 | > 64 | > 64 | > 64 | inactive | inactive | – |
| CCC(C)n1ncn(-c2ccc(N3CCN(c4ccc(OCC5COC(Cn6cncn6)(c6ccc(Cl)cc6Cl)O5)cc4)CC3)cc2)c1=O (configuration not stated) [ITRACONAZOLE] | 4 | 4 | 8 | 2 | 4 | 32 | 2 | 4 | – | – | – |
| C/C=C/C=C/C=C/[C@H]1C[C@@H](O)[C@H](O)C(=O)[C@@H]1CO | 16 | 16 | 16 | 16 | 16 | > 64 | 16 | > 64 | inactive | inactive | – |
| COc1cccc2c1C(=O)c1c(O)c3c(c(O)c1C2=O)C[C@@](O)(C(=O)CO)C[C@@H]3O[C@H]1C[C@H](N)[C@H](O)[C@H](C)O1 [DOXORUBICIN] | – | – | – | – | – | – | – | – | – | inactive | Not Active |

— ChEMBL document CHEMBL3297710, “Polyhydroxy cyclohexanols from a Dendrodochium sp. fungus associated with the sea cucumber Holothuria nobilis Selenka” (J Nat Prod, 2014)
